Data published in article PMC3377471 (Journal of the American Chemical Society, 2012).
*1 amine or outer side, *2 acyl side, *3 side chain or, on linkers, in order; H or OH if unused. Where a SMILES comes first, the peptide text is derived from it. [ ]: non-standard residue; d: D form. X1 = O=C([C@H]1CCC[C@@H]1N[*:1])[*:2]; X2 = O=C([C@H]1CNC[C@@H]1N[*:1])[*:2]; β3hR = N=C(N)NCCC[C@H](N)CC(=O)O; β3hT = C[C@@H](O)[C@H](N)CC(=O)O; β3hE = N[C@@H](CCC(=O)O)CC(=O)O

Tests used:
[1] = test system: proteinase K; assay: in vitro; assay type: in vitro ADME; details: isolated enzyme proteinase k
[2] = biological target: designed protein gp41-5; assay: competition fluorescence polarization; set-up: species or system HIV; details: read-out: Ki for binding to gp41-5; competition FP assay
Summary of the method: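 Competition fluorescence polarization binding of test compound to a designed gp41-5 construct made of three NHR segments and two CHR segments joined by flexible loops. Ki reported.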

[3] = test system: HIV-1 UG270; assay type: cell-based
[4] = test system: HIV-1 DJ258; assay type: cell-based
[5] = test system: HIV-1 JRFL; assay type: cell-based
[6] = biological target: proteinase K (Parengyodontium album, UniProt P06873); details: in vitro, ref 3a; cited from earlier work
proteinase K (Parengyodontium album, UniProt P06873), sequence (P06873 106-384): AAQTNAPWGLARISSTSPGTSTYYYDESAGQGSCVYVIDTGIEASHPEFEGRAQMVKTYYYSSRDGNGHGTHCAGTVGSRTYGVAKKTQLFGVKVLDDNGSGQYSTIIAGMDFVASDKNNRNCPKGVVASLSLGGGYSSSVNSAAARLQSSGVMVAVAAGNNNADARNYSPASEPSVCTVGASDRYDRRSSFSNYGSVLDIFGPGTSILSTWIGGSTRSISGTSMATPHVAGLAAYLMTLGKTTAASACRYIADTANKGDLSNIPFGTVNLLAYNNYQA

[7] = test system: HIV-1 CC 7/86; assay type: cell-based
[8] = biological target: gp41-derived NHR peptide N36 (Human immunodeficiency virus type 1 group M subtype B, UniProt P04578); assay type: physicochemical, HIV; details: variable-temperature CD; co-assembly with NHR peptide N36
gp41-derived NHR peptide N36, sequence (P04578 546-581 limits assumed): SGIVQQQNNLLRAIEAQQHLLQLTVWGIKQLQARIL

Molecule: CC[C@H](C)[C@H](NC(=O)[C@H](C)NC(=O)C[C@H](CCCNC(=N)N)NC(=O)[C@H](CC(=O)O)NC(=O)[C@H](Cc1c[nH]c2ccccc12)NC(=O)C[C@H](C)NC(=O)[C@H](CCC(=O)O)NC(=O)[C@H](Cc1c[nH]c2ccccc12)NC(=O)[C@@H](NC(=O)C[C@@H](NC(C)=O)[C@@H](C)O)[C@@H](C)O)C(=O)N[C@@H](C)C(=O)N[C@@H](CCC(=O)O)CC(=O)N[C@@H](Cc1ccc(O)cc1)C(=O)N[C@@H](C)C(=O)N[C@@H](C)CC(=O)N[C@@H](CCCNC(=N)N)C(=O)N[C@H](C(=O)N[C@@H](CCC(=O)O)C(=O)N[C@@H](C)CC(=O)N[C@@H](CC(C)C)C(=O)N[C@H](C(=O)N[C@@H](CCCNC(=N)N)CC(=O)N[C@@H](C)C(=O)N[C@@H](C)C(=O)N[C@@H](CCC(N)=O)C(=O)N[C@@H](CCC(=O)O)CC(=O)N[C@@H](CCC(N)=O)C(=O)N[C@@H](CCC(N)=O)C(=O)N[C@@H](CCC(=O)O)CC(=O)N[C@@H](CCCCN)C(=O)N[C@@H](CC(N)=O)C(=O)N[C@@H](CCC(=O)O)C(=O)N[C@@H](C)CC(=O)N[C@@H](C)C(=O)N[C@@H](CC(C)C)C(=O)N[C@@H](CCCNC(=N)N)CC(=O)N[C@@H](CCC(=O)O)C(=O)N[C@@H](CC(C)C)C(N)=O)[C@@H](C)CC)[C@@H](C)CC [1α/β]
- half-life [1]: 4 min
- Ki [2]: 3.8 µM

Molecule: CC[C@H](C)[C@H](NC(=O)[C@H](C)NC(=O)[C@H]1CNC[C@@H]1NC(=O)[C@H](CC(=O)O)NC(=O)[C@H](Cc1c[nH]c2ccccc12)NC(=O)[C@H]1CCC[C@@H]1NC(=O)[C@H](CCC(=O)O)NC(=O)[C@H](Cc1c[nH]c2ccccc12)NC(=O)[C@@H](NC(=O)C[C@@H](NC(C)=O)[C@@H](C)O)[C@@H](C)O)C(=O)N[C@@H](C)C(=O)N[C@@H](CCC(=O)O)CC(=O)N[C@@H](Cc1ccc(O)cc1)C(=O)N[C@@H](C)C(=O)N[C@H]1CCC[C@@H]1C(=O)N[C@@H](CCCNC(=N)N)C(=O)N[C@H](C(=O)N[C@@H](CCC(=O)O)C(=O)N[C@H]1CCC[C@@H]1C(=O)N[C@@H](CC(C)C)C(=O)N[C@H](C(=O)N[C@H]1CNC[C@@H]1C(=O)N[C@@H](C)C(=O)N[C@@H](C)C(=O)N[C@@H](CCC(N)=O)C(=O)N[C@@H](CCC(=O)O)CC(=O)N[C@@H](CCC(N)=O)C(=O)N[C@@H](CCC(N)=O)C(=O)N[C@@H](CCC(=O)O)CC(=O)N[C@@H](CCCCN)C(=O)N[C@@H](CC(N)=O)C(=O)N[C@@H](CCC(=O)O)C(=O)N[C@H]1CCC[C@@H]1C(=O)N[C@@H](C)C(=O)N[C@@H](CC(C)C)C(=O)N[C@H]1CNC[C@@H]1C(=O)N[C@@H](CCC(=O)O)C(=O)N[C@@H](CC(C)C)C(N)=O)[C@@H](C)CC)[C@@H](C)CC [2α/β] (Ac-[β3hT]TWE[X1]WD[X2]AIA[β3hE]YA[X1]RIE[X1]LI[X2]AAQ[β3hE]QQ[β3hE]KNE[X1]AL[X2]EL-NH2; N-terminus and C-terminus assumed)
- IC50 [3]: 0.039 µM
- IC50 [4]: 0.042 µM
- IC50 [5]: 0.131 µM
- resistance to degradation by proteinase K relative to α-peptide T-2635 [6]: ~ 300 fold
- IC50 [7]: 0.047 µM

Molecule: CC[C@H](C)[C@H](NC(=O)[C@H](C)NC(=O)C[C@H](CCCNC(=N)N)NC(=O)[C@H](CC(=O)O)NC(=O)[C@H](Cc1c[nH]c2ccccc12)NC(=O)C[C@H](CCC(=O)O)NC(=O)[C@H](CCC(=O)O)NC(=O)[C@H](Cc1c[nH]c2ccccc12)NC(=O)[C@@H](NC(=O)C[C@H](CCCNC(=N)N)NC(C)=O)[C@@H](C)O)C(=O)N[C@@H](C)C(=O)N[C@@H](CCC(=O)O)CC(=O)N[C@@H](Cc1ccc(O)cc1)C(=O)N[C@@H](C)C(=O)N[C@@H](CCCNC(=N)N)CC(=O)N[C@@H](CCCNC(=N)N)C(=O)N[C@H](C(=O)N[C@@H](CCC(=O)O)C(=O)N[C@@H](CCC(=O)O)CC(=O)N[C@@H](CC(C)C)C(=O)N[C@H](C(=O)N[C@@H](CCCNC(=N)N)CC(=O)N[C@@H](C)C(=O)N[C@@H](C)C(=O)N[C@@H](CCC(N)=O)C(=O)N[C@@H](CCC(=O)O)CC(=O)N[C@@H](CCC(N)=O)C(=O)N[C@@H](CCC(N)=O)C(=O)N[C@@H](CCCNC(=N)N)CC(=O)N[C@@H](CCCCN)C(=O)N[C@@H](CC(N)=O)C(=O)N[C@@H](CCC(=O)O)C(=O)N[C@@H](CCC(=O)O)CC(=O)N[C@@H](C)C(=O)N[C@@H](CC(C)C)C(=O)N[C@@H](CCCNC(=N)N)CC(=O)N[C@@H](CCC(=O)O)C(=O)N[C@@H](CC(C)C)C(N)=O)[C@@H](C)CC)[C@@H](C)CC [4α/β] (Ac-[β3hR]TWE[β3hE]WD[β3hR]AIA[β3hE]YA[β3hR]RIE[β3hE]LI[β3hR]AAQ[β3hE]QQ[β3hR]KNE[β3hE]AL[β3hR]EL-NH2; N-terminus and C-terminus assumed)
- IC50 [3]: 0.056 µM
- IC50 [4]: 0.078 µM
- IC50 [5]: 0.153 µM
- half-life [1]: 3.5 min
- Ki [2]: 0.011 µM
- IC50 [7]: 0.049 µM

Molecule: Ac-RTWEEWDRAIAEYARRIEELIRAAQEQQRKNEEALREL-NH2 (N-terminus and C-terminus assumed) [3α]
- apparent Tm of helix-bundle with N36 [8]: 91 °C
- Ki [2]: < 0.0002 µM

Molecule: Enfuvirtide
- IC50 [3]: 0.11 µM
- IC50 [4]: 0.2 µM
- IC50 [5]: 0.18 µM
- IC50 [7]: 0.14 µM
